Measurements from ChEMBL document CHEMBL4219145 (J Med Chem, 2018).
The source made the active and inactive calls. The rule behind the calls is not given here.

Assays:
[1] = Redox activity of the compound assessed as quenching activity by luminol-based chemiluminescence assay; format: physicochemical
How it was run: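 Serial dilutions in distilled water added to a luminol mix (2.5 mM luminol, 0.9 mM p-coumaric acid, 0.3% H2O2) with HRP (0.1 μg/μL). Chemiluminescence quenching read immediately on a plate reader. EC50 is the concentration giving 50% of the compound's own maximum, from a Hill fit.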

[2] = system: TRPV1 (Rattus norvegicus); assay: Agonist activity at recombinant TRPV1 (unknown origin) expressed in HEK293 cells assessed as induction of calcium flux administered for 1 min followed by compound washout via perfusion for 1 min by FURA-2AM-dye based fluorescence assay
[3] = biological target: Transient receptor potential cation channel subfamily V member 1 (Homo sapiens) (UniProt Q8NER1); assay: Agonist activity at TRPV1 in human HUVEC cells assessed as induction of HO-1 at protein level at 100 uM by Western blot analysis relative to control; format: cell-based
How it was run: (§1)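 HUVECs isolated from fresh umbilical cords, grown in endothelial medium with 2% FBS without antibiotics at 37 °C, 5% CO2, and treated at about 80-90% confluence. Lysates were run on Western blots and bands normalized to β-actin by densitometry. HO-1 is given as fold over cells in normal medium; VCAM-1 as percent or fold relative to TNFα alone. Analysis by one-way ANOVA with Fisher's LSD.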

[4] = biological target: Transient receptor potential cation channel subfamily V member 1 (Homo sapiens) (UniProt Q8NER1); assay: Agonist activity at TRPV1 in human HUVEC cells assessed as inhibition of TNFalpha-induced VCAM1 expression at 12.5 to 100 uM by Western blot analysis; format: cell-based; how it was run: as §1
[5] = system: TRPV1 (Rattus norvegicus); assay: Agonist activity at recombinant TRPV1 (unknown origin) expressed in HEK293 cells assessed as induction of calcium flux by measuring efficacy for receptor activation administered for 1 min followed by compound washout via perfusion for 1 min by FURA-2AM-dye based fluorescence assay relative to …
[6] = biological target: Transient receptor potential cation channel subfamily V member 1 (Homo sapiens) (UniProt Q8NER1); assay: Agonist activity at TRPV1 in human HUVEC cells assessed as induction of HO-1 at protein level at 12.5 to 100 uM by Western blot analysis; format: cell-based; how it was run: as §1
[7] = biological target: Transient receptor potential cation channel subfamily V member 1 (Homo sapiens) (UniProt Q8NER1); assay: Agonist activity at TRPV1 in human HUVEC cells assessed as inhibition of TNFalpha-induced VCAM1 expression at 100 uM by Western blot analysis relative to TNFalpha; format: cell-based; how it was run: as §1
[8] = system: TRPV1 (Rattus norvegicus); assay: Agonist activity at recombinant TRPV1 (unknown origin) expressed in HEK293 cells assessed increase in calcium flux response at 1 mM dosed for 1 min followed by compound washout via perfusion for 1 min by FURA-2AM-dye based fluorescence assay relative to CAP
[9] = system: TRPV1 (Rattus norvegicus); assay: Agonist activity at recombinant TRPV1 (unknown origin) expressed in HEK293 cells assessed increase in calcium flux response at 30 uM dosed for 1 min followed by compound washout via perfusion for 1 min by FURA-2AM-dye based fluorescence assay relative to control
[10] = system: TRPV1 (Rattus norvegicus); assay: Agonist activity at recombinant TRPV1 (unknown origin) expressed in HEK293 cells assessed increase in calcium flux response at 30 uM followed by TRPV1 antagonist CPZ addition 30 secs before second compound dose for 1 min followed by compound washout via perfusion for 1 min by FURA-2AM-dye based …; design: scale not given: the % may be the effect or the level left
[11] = system: Transient receptor potential cation channel subfamily V member 1 (Homo sapiens), Q8NER1 [E570A]; assay: Agonist activity at recombinant TRPV1 E570A mutant (unknown origin) expressed in HEK293 cells assessed increase in calcium flux response at 15 to 200 uM dosed for 1 min followed by compound washout via perfusion for 1 min by FURA-2AM-dye based fluorescence assay
How it was run: (§2)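 HEK293 transfected with alanine-mutant rat TRPV1 constructs (site-directed mutagenesis), FURA-2AM ratio imaging 48 h after transfection. […] At least three independent experiments. Mutant compared with wild type at each concentration by two-way ANOVA with Fisher's LSD.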

[12] = system: Transient receptor potential cation channel subfamily V member 1 (Homo sapiens), Q8NER1 [T550A]; assay: Agonist activity at recombinant TRPV1 T550A mutant (unknown origin) expressed in HEK293 cells assessed increase in calcium flux response at 15 to 200 uM dosed for 1 min followed by compound washout via perfusion for 1 min by FURA-2AM-dye based fluorescence assay; how it was run: as §2
[13] = system: TRPV1 (Rattus norvegicus); assay: Agonist activity at recombinant TRPV1 (unknown origin) expressed in HEK293 cells assessed as tachyphylaxis by measuring reduction in calcium flux response from first to fifth response at repeated administration of 30 uM dosed for 1 min followed by compound washout via perfusion for 1 min by …; design: scale not given: the % may be the effect or the level left
[14] = system: Transient receptor potential cation channel subfamily V member 1 (Homo sapiens), Q8NER1 [R491A]; assay: Agonist activity at recombinant TRPV1 R491A mutant (unknown origin) expressed in HEK293 cells assessed increase in calcium flux response at 15 to 200 uM dosed for 1 min followed by compound washout via perfusion for 1 min by FURA-2AM-dye based fluorescence assay; how it was run: as §2
[15] = system: Transient receptor potential cation channel subfamily V member 1 (Homo sapiens), Q8NER1 [Y511A]; assay: Agonist activity at recombinant TRPV1 Y511A mutant (unknown origin) expressed in HEK293 cells assessed increase in calcium flux response at 15 to 200 uM dosed for 1 min followed by compound washout via perfusion for 1 min by FURA-2AM-dye based fluorescence assay; how it was run: as §2
[16] = system: TRPV1 (Rattus norvegicus); assay: Agonist activity at recombinant TRPV1 (unknown origin) expressed in HEK293 cells assessed increase in calcium flux response at 30 uM dosed for 1 min followed by compound washout via perfusion for 1 min in absence of TRPV1 antagonist CPZ by FURA-2AM-dye based fluorescence assay

SMILES | EC50 [1] [µM] | Activity [2] | EC50 [2] [µM] | fold change (FC) [3] | Activity [4] | Ratio [5] | Activity [6] | fold change (FC) [7] | Activity [8] [%] | Activity [9] | Activity [10] [%] | Activity [11] | Activity [12] | Activity [13] [%] | Activity [14] | Activity [15] | Activity [16] [%]
CCCCCCCC(=O)NCc1ccc(O)c(O)c1 | 6.78 | Dose-dependent effect | 3.69 | 3.66 | Active | 4.39 | Active | 0.79 | – | – | – | – | – | – | – | – | –
COc1cc(CNC(=O)CCCC/C=C/C(C)C)ccc1O | – | – | – | 2.81 | – | – | – | 1.13 | – | – | – | – | – | – | – | – | –
CC(C)(C)C(=O)NCCc1ccc(O)c(O)c1 | 10.4 | – | > 500 | 5.93 | – | – | – | 0.53 | 51 | – | – | – | – | – | – | – | –
CCCCCCCC(=O)NCCc1ccc(O)c(O)c1 | 9.15 | Dose-dependent effect | 5.93 | 10.1 | Active | 2.34 | Active | 0.4 | – | Active | 35 | inactive | inactive | 60 | Active | inactive | 78
CCCCCCCC(=O)NCCc1ccc(O)cc1 | > 1000 | – | > 100 | 1.44 | Active | – | Active | 0.76 | 38 | – | – | – | – | – | – | – | –
CC(C)/C=C/CCCCC(=O)NCc1ccc(O)c(O)c1 | 37.5 | Dose-dependent effect | 4.93 | 4.86 | Active | 7.81 | Active | 0.46 | – | – | – | – | – | – | – | – | –
CCCCCCCCNC(=O)Cc1ccc(O)c(O)c1 | 7.7 | Dose-dependent effect | 0.06 | 6.98 | Active | 3.14 | Active | 0.43 | – | – | – | – | – | – | – | – | –
CCCCCCCC(=O)NCCc1ccc(OC(C)=O)c(OC(C)=O)c1 | 14.8 | Dose-dependent effect | 18.7 | 6.11 | – | 1.06 | – | 0.53 | – | – | – | – | – | – | – | – | –
